Results gathered from unrelated publications.
Protocols differ between the studies behind these lines.
Target: 3-phosphoinositide-dependent protein kinase 1 (PDPK1, Homo sapiens, UniProt O15530)
Sequence (O15530 1-556, as in one of the studies): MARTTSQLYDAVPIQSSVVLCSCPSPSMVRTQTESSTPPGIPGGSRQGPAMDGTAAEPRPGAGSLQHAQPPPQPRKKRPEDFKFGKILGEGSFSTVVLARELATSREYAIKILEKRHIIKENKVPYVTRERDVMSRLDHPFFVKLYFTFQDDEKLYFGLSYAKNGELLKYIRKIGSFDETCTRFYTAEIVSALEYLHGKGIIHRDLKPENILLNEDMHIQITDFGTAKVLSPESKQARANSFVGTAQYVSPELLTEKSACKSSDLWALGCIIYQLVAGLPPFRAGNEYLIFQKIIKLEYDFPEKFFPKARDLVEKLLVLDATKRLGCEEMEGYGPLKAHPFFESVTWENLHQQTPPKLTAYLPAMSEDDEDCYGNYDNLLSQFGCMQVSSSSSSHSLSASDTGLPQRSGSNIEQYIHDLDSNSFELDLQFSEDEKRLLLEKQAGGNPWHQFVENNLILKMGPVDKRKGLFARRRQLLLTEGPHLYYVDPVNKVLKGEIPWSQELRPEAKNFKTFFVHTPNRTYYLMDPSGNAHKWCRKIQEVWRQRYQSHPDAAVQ

CN(CCCC(F)(F)F)c1nccc(-c2cnn3ncccc23)n1 — remaining binding (binding; 1 µM): 100%
Cn1cc(Cl)c2c(Oc3c(F)cc(Nc4cc(Cl)nc(N)n4)cc3F)ccnc21 — remaining binding (cell-free assay; competition with immobilised ligand; 0.1 µM): 61%
N[C@H]1CCN(c2nccc(-c3cnn4ncccc34)n2)C1 — remaining binding (binding; 1 µM): 97%
O=C(NCCCN1CCOCC1)c1ccc(Nc2ncc(Cl)c(-c3ccc(Cl)s3)n2)cc1 — remaining binding (binding; competition with immobilised ligand; 1 µM): 100%
N#Cc1ccccc1CSc1nnc2c(n1)[nH]c1ccccc12 — remaining binding (binding; competition with immobilised ligand; 10 µM): 91%
COc1cnc(Nc2cccc(S(N)(=O)=O)c2)nc1N1CCN(c2ccccc2)C(=O)C1 — remaining binding (binding; competition with immobilised ligand; 1 µM): 100%
C[C@@H]1CN(c2ccc3ncc(-c4ccc5[nH]nc(C6CC6)c5c4)n3n2)C[C@H](C)O1 — remaining binding (binding; competition with immobilised ligand; 0.5 µM): 100%
COc1ccc2c(c1)O[C@@H](c1ccc(OC)c(OC)c1)C[C@H]2NC(=O)C1(c2ccc3c(c2)OC(F)(F)O3)CC1 — remaining binding (cell-free assay; competition with immobilised ligand; 1 µM): 100%
O=C(c1ccc(Nc2ncc(Cl)c(-c3cc4ccccc4s3)n2)cc1)N1CCC(N2CCCC2)CC1 — remaining binding (binding; competition with immobilised ligand; 1 µM): 78%
NS(=O)(=O)c1cc(NC(=O)C2(c3ccccc3Cl)CC2)ccc1Oc1cccc(Cl)c1 — remaining binding (cell-free assay; competition with immobilised ligand; 1 µM): 85%
CS(=O)(=O)CCNCc1ccc(-c2ccc3ncnc(Nc4ccc(OCc5cccc(F)c5)c(Cl)c4)c3c2)o1 — remaining binding (cell-free assay; competition with immobilised ligand; 10 µM): 100%
O=C(Nc1cccnn1)N1CCC(=Cc2cccc(Oc3ccc(C(F)(F)F)cn3)c2)CC1 — remaining binding (cell-free assay; competition with immobilised ligand; 1 µM): 85%
Cc1c(-c2ccccc2)oc2c(C(=O)OCCN3CCCCC3)cccc2c1=O — remaining binding (cell-free assay; competition with immobilised ligand; 0.1 µM): 100%
CNC(=O)[C@@H]1CC[C@@H](n2c(-c3ccc4cnccc4c3)nc3ccc(C(=O)NCc4cccc(C(N)=O)c4)cc32)C1 — remaining binding (binding; competition with immobilised ligand; 1 µM): 51%
O=C(c1ccc(Nc2ncc(Cl)c(-c3ccc(Cl)s3)n2)cc1)N1CCC(N2CCCC2)CC1 — remaining binding (binding; competition with immobilised ligand; 1 µM): 82%
CCN(CC)CCNC(=O)c1c(C)[nH]c(/C=C2\C(=O)Nc3ccc(F)cc32)c1C — remaining binding (cell-free assay; competition with immobilised ligand; 0.1 µM): 100%
O=C(Nc1c[nH]nc1C(=O)NC1CCNCC1)c1cc(F)cc(F)c1 — remaining binding (binding; competition with immobilised ligand; 1 µM): 90%
COc1cc2ncnc(Nc3ccc(F)c(Cl)c3)c2cc1OCCCN1CCOCC1 — remaining binding (cell-free assay; competition with immobilised ligand; 0.1 µM): 100%
CN(C)c1nccc(-c2cnn3ncccc23)n1 — remaining binding (binding; 1 µM): 100%
CS(=O)(=O)NCC[C@H](NC(=O)c1cncc2c1cnn2-c1ccc(F)cc1)c1ccnc(S(C)(=O)=O)c1 — remaining binding (cell-free assay; competition with immobilised ligand; 1 µM): 100%
CN(C)c1nccc(-c2cnc3ncccn23)n1 — remaining binding (binding; 1 µM): 100%
c1cncc(-c2cccc(Nc3nccc(NC4CCCCC4)n3)c2)c1 — remaining binding (binding; competition with immobilised ligand; 10 µM): 100%
Cc1nc(Nc2ncc(C(=O)Nc3c(C)cccc3Cl)s2)cc(N2CCN(CCO)CC2)n1 — remaining binding (cell-free assay; competition with immobilised ligand; 10 µM): 100%
CN(c1nccc(-c2cnn3ncccc23)n1)C1CC1 — remaining binding (binding; 1 µM): 100%
CCN(CC)Cc1cc(Nc2ccnc3cc(Cl)ccc23)ccc1O — remaining binding (cell-free assay; competition with immobilised ligand; 10 µM): 93%
CCCCN(CCCC)C(=O)CN1C[C@@H](c2cc(OC)c3c(c2)OCO3)[C@H](C(=O)O)[C@H]1CC(C)(C)CCC — remaining binding (cell-free assay; competition with immobilised ligand; 1 µM): 77.3%
Cc1ccc(NC(=O)c2ccc(CN3CCN(C)CC3)cc2)cc1Nc1nccc(-c2cccnc2)n1 — remaining binding (cell-free assay; competition with immobilised ligand; 0.1 µM): 100%
C[C@@]1(Cc2ccc(C#N)cc2)C(=O)N(c2cc(Cl)cc(Cl)c2)c2ncc(C(=O)NC3(c4nc(C5CCC5)no4)CC3)n21 — remaining binding (cell-free assay; competition with immobilised ligand; 1 µM): 100%
CN1CC[C@H](c2c(O)cc(O)c3c(=O)cc(-c4ccccc4Cl)oc23)[C@H](O)C1 — remaining binding (cell-free assay; competition with immobilised ligand; 0.1 µM): 100%
FC(F)(F)Oc1cccc(-c2cnc3ccc(-c4ccncc4)nn23)c1 — remaining binding (cell-free assay; competition with immobilised ligand; 5 µM): 90%
COc1ncc2cc3ccccc3nc2c1C#N — remaining binding (cell-free assay; competition with immobilised ligand; 5 µM): 88%
C[C@H](c1ccc(F)cc1)N(Cc1cccc(C(=O)O)c1)C(=O)c1cnc2ccccc2c1 — remaining binding (cell-free assay; competition with immobilised ligand; 1 µM): 100%
C[C@H]1CCN(c2nccc(-c3cnn4ncccc34)n2)C1 — remaining binding (binding; 1 µM): 100%
C[C@@H](c1ccc(-n2cnc3c(N)ncnc32)cc1)N1CCc2nn(C)c(Cc3ccccc3)c2C1=O — remaining binding (binding; competition with immobilised ligand; 0.1 µM): 100%
